Our source for the Aggregation response values is ChEMBL document CHEMBL1122050, “Synthesis of prostanoids with bicyclo[2.2.1]heptane, bicyclo[3.1.1]heptane, and bicyclo[2.2.2]octane ring systems. Activities of 15-hydroxy epimers on human platelets” (J Med Chem, 1982).

The species named for experiment [1] is Homo sapiens. The experiment is described as follows: Compound was evaluated for aggregation properties on human platelets at 10/1.4 uM (Dose ratio defined as the ratio of the concentrations of the agonist producing recorder unit responses in the presence and in the absence of the inhibitor); Inhibition. The class given is functional.
The species named for experiment [2] is Homo sapiens. In words: Compound was evaluated for aggregation properties on human platelets at 1.3 uM; Irreversible. The class given is functional. The essentials: (§1)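 Citrated human platelet-rich plasma mixed with Krebs solution and 0.9% NaCl, preincubated 2 min at 37 °C. Aggregation recorded in a Born-type aggregometer. The value is the concentration giving a primary aggregation response of 20 chart-recorder units; irreversible aggregation corresponds to 80–90 units. Each value is the mean of single determinations on PRP from at least three donors.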

The species entered for experiment [3] is Homo sapiens. The experiment is described as follows: Compound was evaluated for aggregation properties on human platelets at 5 uM; Reversible. It counts as functional. The method in brief: as §1
The species named for experiment [4] is Homo sapiens. In words: Compound was evaluated for aggregation properties on human platelets at 0.14 uM; Irreversible. The class given is functional. The essentials:
as §1

Experiment [5] is filed under the species Homo sapiens. In words: Compound was evaluated for aggregation properties on human platelets at 3.5 uM; Irreversible. The class given is functional. The method in brief:
as §1

The species entered for experiment [6] is Homo sapiens. The experiment is described as follows: Compound was evaluated for aggregation properties on human platelets at 10/2.9 uM (Dose ratio defined as the ratio of the concentrations of the agonist producing recorder unit responses in the presence and in the absence of the inhibitor); Inhibition. The class given is functional.
Experiment [7] is filed under the species Homo sapiens. In words: Compound was evaluated for aggregation properties on human platelets at 20 uM (highest concentration tested); Shape change only. The class given is functional, organism-based.
For experiment [8], the species on record is Homo sapiens. The experiment is described as follows: Compound was evaluated for aggregation properties on human platelets at 10 uM (highest concentration tested); No effect. It counts as functional, organism-based.
The species entered for experiment [9] is Homo sapiens. In words: Compound was evaluated for aggregation properties on human platelets at 10/1.3 uM (Dose ratio defined as the ratio of the concentrations of the agonist producing recorder unit responses in the presence and in the absence of the inhibitor); Inhibition. It counts as functional.
For experiment [10], the species on record is Homo sapiens. In words: Compound was evaluated for aggregation properties on human platelets at 80 uM (highest concentration tested); No effect. It counts as functional, organism-based.
The species named for experiment [11] is Homo sapiens. In words: Compound was evaluated for aggregation properties on human platelets at 0.19 uM; Irreversible. It counts as functional. The essentials: as §1
Experiment [12] is filed under the species Homo sapiens. In words: Compound was evaluated for aggregation properties on human platelets at 1.7 uM; Irreversible. The class given is functional. The essentials:
as §1

The species named for experiment [13] is Homo sapiens. In words: Compound was evaluated for aggregation properties on human platelets at 80 uM (highest concentration tested); Shape change only. It counts as functional, organism-based.
The species entered for experiment [14] is Homo sapiens. In words: Compound was evaluated for aggregation properties on human platelets at 0.23 uM; Irreversible. The class given is functional. The method in brief:
as §1

For experiment [15], the species on record is Homo sapiens. The experiment is described as follows: Compound was evaluated for aggregation properties on human platelets at 20 uM (highest concentration tested); No effect. The class given is functional, organism-based.
Experiment [16] is filed under the species Homo sapiens. In words: Compound was evaluated for aggregation properties on human platelets at 0.72 uM; Irreversible. The class given is functional. The method in brief: as §1
Experiment [17] is filed under the species Homo sapiens. The experiment is described as follows: Compound was evaluated for aggregation properties on human platelets at 10/1.5 uM (Dose ratio defined as the ratio of the concentrations of the agonist producing recorder unit responses in the presence and in the absence of the inhibitor); Inhi bition.
The species entered for experiment [18] is Homo sapiens. The experiment is described as follows: Compound was evaluated for aggregation properties on human platelets at 6.2 uM; Irreversible. It counts as functional. The essentials:
as §1

The species entered for experiment [19] is Homo sapiens. In words: Compound was evaluated for aggregation properties on human platelets at 10/25 uM (Dose ratio defined as the ratio of the concentrations of the agonist producing recorder unit responses in the presence and in the absence of the inhibitor); Inhi bition. It counts as functional, organism-based.
Experiment [20] is filed under the species Homo sapiens. The experiment is described as follows: Compound was evaluated for aggregation properties on human platelets at 2.5/4.8 uM (Dose ratio defined as the ratio of the concentrations of the agonist producing recorder unit responses in the presence and in the absence of the inhibitor); In hibition. The class given is functional, organism-based.

The species named for experiment [21] is Homo sapiens. The experiment is described as follows: Compound was evaluated for aggregation properties on human platelets at 15 uM; Reversible. It counts as functional. The method in brief:
as §1

The species named for experiment [22] is Homo sapiens. The experiment is described as follows: Compound was evaluated for aggregation properties on human platelets at 0.31 uM; Irreversible. It counts as functional. The method in brief:
as §1

Experiment [23] is filed under the species Homo sapiens. In words: Compound was evaluated for aggregation properties on human platelets at 0.26 uM; Irreversible. The class given is functional. The essentials:
as §1

The source made the active and inactive calls.

For `CCCCC[C@@H](O)/C=C/[C@H]1C2CC([C@@H]1C/C=C\CCCC(=O)O)C2(C)C` (some centres undefined), the Aggregation response entry in the experiment listed under Homo sapiens [1] is “Inhibition”. Consider `CCCCC[C@H](O)/C=C/[C@H]1C2CCC(CC2)[C@@H]1C/C=C\CCCC(=O)O`, for which the Aggregation response entry in the experiment filed under Homo sapiens [2] was “Irreversible”.

With `CC1(C)C2CC1[C@H](C/C=C\CCCC(=O)O)[C@H]2/C=C/[C@H](O)COc1ccc(F)cc1` (some centres undefined), in the experiment listed under Homo sapiens [3], the Aggregation response result is listed as “Reversible”. On to `O=C(O)CCC/C=C\C[C@H]1C2CCC(C2)[C@@H]1/C=C/[C@@H](O)COc1ccc(F)cc1` (some centres undefined), for which the Aggregation response result in the experiment filed under Homo sapiens [4] was “Irreversible”. In the case of `O=C(O)CCC/C=C\C[C@H]1C2CCC(C2)[C@@H]1/C=C/[C@H](O)COc1ccc(Cl)cc1` (some centres undefined), the Aggregation response entry in the experiment listed under Homo sapiens [5] is recorded as “Irreversible”.

Take `CCCCC[C@@H](O)/C=C/[C@H]1C2CCC(CC2)[C@@H]1C/C=C\CCCC(=O)O`: in the experiment filed under Homo sapiens [6], the Aggregation response entry was “Inhibition”. `CCCCC[C@@H](O)/C=C/[C@H]1C2COC(C2)[C@@H]1C/C=C\CCCC(=O)O` (some centres undefined): the Aggregation response entry in the experiment listed under Homo sapiens [7] was “Shape change only”. As for `O=C(O)CCC/C=C\C[C@H]1C2C=CC(C2)[C@@H]1/C=C/C(=O)COc1ccc(F)cc1` (some centres undefined), in the experiment filed under Homo sapiens [8], the Aggregation response result is “inactive”. As to `CCCCC[C@@](C)(O)/C=C/[C@H]1C2CCC(C2)[C@@H]1C/C=C\CCCC(=O)O` (some centres undefined), in the experiment listed under Homo sapiens [9], the Aggregation response entry is on record as “Inhibition”. On to `O=C(O)CCC/C=C\C[C@H]1C2C=CC(C2)[C@@H]1/C=C/[C@H](O)CCc1ccc(Cl)cc1` (some centres undefined), for which, in the experiment filed under Homo sapiens [10], the Aggregation response entry was “inactive”.

As for `O=C(O)CCC/C=C\C[C@H]1C2C=CC(C2)[C@@H]1/C=C/[C@@H](O)COc1ccc(F)cc1` (some centres undefined), in the experiment listed under Homo sapiens [11], the Aggregation response result is on record as “Irreversible”. Take `O=C(O)CCC/C=C\C[C@H]1C2C=CC(C2)[C@@H]1/C=C/[C@H](O)COc1ccc(F)cc1` (some centres undefined): the Aggregation response result in the experiment listed under Homo sapiens [12] is “Irreversible”.

As to `O=C(O)CCC/C=C\C[C@H]1C2C=CC(C2)[C@@H]1/C=C/[C@@H](O)CCc1ccc(Cl)cc1` (some centres undefined), in the experiment listed under Homo sapiens [13], the Aggregation response result was “Shape change only”. Turning to `CCCCC[C@H](O)/C=C/[C@H]1C2CC(CO2)[C@@H]1C/C=C\CCCC(=O)O` (some centres undefined), the Aggregation response entry in the experiment filed under Homo sapiens [14] is given as “Irreversible”. Take `CCCCCC(=O)/C=C/[C@H]1C2COC(C2)[C@@H]1C/C=C\CCCC(=O)O` (some centres undefined): the Aggregation response entry in the experiment listed under Homo sapiens [15] is “inactive”. For `O=C(O)CCC/C=C\C[C@H]1C2CCC(C2)[C@@H]1/C=C/[C@@H](O)COc1ccc(Cl)cc1` (some centres undefined), in the experiment filed under Homo sapiens [16], the Aggregation response entry was “Irreversible”. For the compound `CCCCC[C@@H](O)/C=C/[C@H]1C2CCC(C2)[C@@H]1C/C=C\CCCC(=O)O` (some centres undefined), the Aggregation response entry in the experiment listed under Homo sapiens [17] was “Inhibition”. In the case of `CCCCC[C@](C)(O)/C=C/[C@H]1C2CCC(C2)[C@@H]1C/C=C\CCCC(=O)O` (some centres undefined), the Aggregation response entry in the experiment listed under Homo sapiens [18] is “Irreversible”. For the compound `CCCCC[C@H](O)/C=C/[C@H]1C2CC([C@@H]1C/C=C\CCCC(=O)O)C2(C)C` (some centres undefined), the Aggregation response entry in the experiment filed under Homo sapiens [19] and in the experiment filed under Homo sapiens [20] was “Inhibition” each time. Regarding `O=C(O)CCC/C=C\C[C@H]1C2CCC(C2)[C@@H]1/C=C/[C@H](O)COc1ccc(F)cc1` (some centres undefined), in the experiment listed under Homo sapiens [2], the Aggregation response result was “Irreversible”. Regarding `CCCCC[C@H](O)/C=C/[C@H]1C2CCC(C2)[C@@H]1C/C=C\CCCC(=O)O` (some centres undefined), in the experiment listed under Homo sapiens [21], the Aggregation response entry is on record as “Reversible”. With `CC1(C)C2CC1[C@H](C/C=C\CCCC(=O)O)[C@H]2/C=C/[C@@H](O)COc1ccc(F)cc1` (some centres undefined), the Aggregation response result in the experiment filed under Homo sapiens [22] is reported as “Irreversible”. On to `CCCCC[C@H](O)/C=C/[C@H]1C2COC(C2)[C@@H]1C/C=C\CCCC(=O)O` (some centres undefined), for which the Aggregation response result in the experiment filed under Homo sapiens [23] is given as “Irreversible”.
